PMI activator = increases human mannose-6-phosphate isomerase activity | P34949 | purified human PMI, coupled resazurin fluorescence, 20 min; stronger effect = higher value; 1 = vehicle control, 0 substrate-free wells | activation factor at 20 µM | 190,000 tested, 0.005% active | AID 1214;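 active means activation factor of 2 or more at 20 µM, relative to plate controls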
Target sequence (P34949 whole entry, looked up): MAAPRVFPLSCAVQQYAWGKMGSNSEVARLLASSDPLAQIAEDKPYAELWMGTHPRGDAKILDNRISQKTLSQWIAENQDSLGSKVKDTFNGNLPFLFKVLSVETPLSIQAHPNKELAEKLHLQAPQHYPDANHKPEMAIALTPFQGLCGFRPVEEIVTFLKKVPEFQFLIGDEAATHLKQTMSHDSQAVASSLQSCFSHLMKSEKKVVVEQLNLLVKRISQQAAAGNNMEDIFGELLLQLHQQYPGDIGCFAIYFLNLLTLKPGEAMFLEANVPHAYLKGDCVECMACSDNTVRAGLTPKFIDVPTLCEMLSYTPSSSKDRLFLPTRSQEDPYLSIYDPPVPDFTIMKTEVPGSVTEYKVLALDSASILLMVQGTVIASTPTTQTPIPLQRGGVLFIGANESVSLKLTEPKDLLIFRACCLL
m-calpain inh = blocks pig calpain II enzyme activity; purified calpain II, fluorogenic peptide substrate, 30 min; inhibition, % at 16 µM; 220,000 tested, 0.37% active; AID 1236;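 active means inhibition above about 50%, limit read from the data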
Rad51 HR inh = blocks human Rad51 in homologous recombination. hRad51 DNA strand exchange, fluorescence dequenching. inhibition, % at 10 µM. 200,000 tested, 0.085% active;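 active means inhibition above 40% at the single screening dose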;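 further: 0% = DMSO control wells and 100% = blanks with heterologous ssDNA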
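material = hRad51 filaments on single-stranded DNA | timing = filaments 15 min 37 °C, then compound 30 min | signal = FRET fluorescence dequenching, excitation 485 nm, emission 520 nm | benchmarks = control wells and blank wells on each plate | evaluation = percent inhibition relative to plate controls and blanks | compound = 10 µM final, single point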
PMI act satM6P = PMI (human) activation, high substrate. P34949. coupled PMI enzyme assay, resazurin fluorescence, 20 min; stronger effect = higher value; 1 = untreated enzyme, 0 = substrate-free blank. activation factor at 20 µM. 190,000 tested, 0.34% active. AID 1216;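 active means activation factor of 2 or more at 20 µM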
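Material: human phosphomannose isomerase with PGI, G6PDH, diaphorase coupling enzymes. Quantity: 15 ng/mL PMI. Medium: HEPES pH 7.4 buffer with MgCl2 and Tween-20. Reagent: Near-saturating mannose-6-phosphate, 1.0 mM. Compound: 20 µM single dose. Times: enzyme reaction with compound 20 min at room temperature. Detection: resorufin fluorescence at Ex 544/Em 590 nm.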
L major viab = reduces viability of Leishmania major promastigotes. resazurin fluorescence viability. inhibition, % at 10 µM. 200,000 tested, 9% active. AID 1063; in the data active means inhibition above about 50%;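 further: promastigotes grown with compound for 44 hours at 28 °C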
WT yeast gro inh = growth inhibition of WT yeast, mitochondrial fusion screen | mitochondrial fusion phenotypic screen, WT strain | inhibition, % at 10 µM | 190,000 tested, 2.1% active; in the data active means inhibition above about 58%; tested in S. cerevisiae
Active calls of the source: *; . = no result shown. This is a sample that favours compounds with a hit; in the whole collection about 9.8% have one here.

SMILES	PMI activator	m-calpain inh	Rad51 HR inh	PMI act satM6P	L major viab	WT yeast gro inh
Cc1nc2cc(Nc3ccncc3)ccc2s1	1	2	5	0.9	-4	-15
Cc1cc(C(=O)CSc2ncn[nH]2)c(C)n1-c1cccc(S(=O)(=O)N2CCOCC2)c1	0.8	-5	-9	1	59*	-12
Cc1cc(Br)c2c(c1)/C(=C/C(=O)c1cccs1)C(=O)N2	0.9	0	10	0.9	100*	49
O=C(O)Cc1ccc(S(=O)(=O)Nc2ccccc2C(=O)O)cc1	1.2	-2	.	1	0	6
O=[N+]([O-])c1ccc(C2=NN(CCO)C(=Nc3ccc(OC(F)(F)F)cc3)SC2)cc1	.	-10	.	.	.	.
CC(C)OC(=O)Nc1ccc2c(c1)N(C(=O)N1CCN(C)CC1)c1ccccc1CC2	.	11	-17	.	.	.
O=C(COC(=O)c1ccc(Cl)c(S(=O)(=O)N2CCc3ccccc3C2)c1)Nc1ncc(Cl)cc1Cl	0.9	4	0	0.9	81*	-2
O=C(Nc1nc2c(s1)CCCC2)c1ccc(S(=O)(=O)N2CCCc3ccccc32)cc1	0.7	-21	-1	0.8	98*	0
C=CCNc1nc(N(c2ccccc2)c2ccccc2)nc(-n2ccnc2)n1	1	-4	-5	0.9	55*	16
Cc1ccc2c(c1)-c1c(ssc1=S)C(C)(C)N2C(=O)c1ccco1	0.5	-10	7	0.8	33	53
COC(=O)c1c(SCC(=O)Nc2ccc(C)c(C)c2)nc(=O)[nH]c1C	.	10	5	.	.	.
O=C(NCc1cccc(Br)c1)C1CC(c2ccc(C(F)(F)F)cc2)=NO1 (stereo not drawn)	.	.	-8	.	.	.
NC(=O)NC(=O)COC(=O)c1ccc(Cl)c(S(=O)(=O)N(Cc2ccccc2)c2ccc(Cl)cc2)c1	0.8	-27	.	0.8	1	31
COC(C[C@@H]1O[C@@H]1[C@H](O)COCc1ccccc1)OC	.	-6	0	.	.	.
C=C(C)CNC(=S)N/N=C1\CCCCc2ccccc21	0.8	13	13	0.9	99*	65*
O=C(Nc1ccc(S(=O)(=O)N2CCOCC2)cc1)c1ccc(=O)[nH]c1	.	-29	9	.	.	.
O=C(CNC(=O)C(c1ccccc1)c1ccccc1)OCC(=O)c1cccs1	0.9	4	1	0.9	0	-8
COc1ccc(-c2n[nH]c3c2C(c2ccc(OC)c(OC)c2)N(c2ccccc2)C3=O)cc1 (stereo not drawn)	1	-82	4	1	97*	-6
CC(C)NC(=S)N/N=C1\CCCCC1C1CCCCC1 (stereo not drawn)	0.9	11	2	1	100*	69
O=C1c2ccccc2C(=O)N1CCCON1C(=O)c2ccccc2C1=O	1	-10	2	0.9	50*	17
CC(C)[C@@H]1CC[C@@H](C)c2c(-c3ccccc3)n[nH]c21	0.9	8	-9	0.9	18	62*
CC(=O)c1sc(NC(=O)COc2ccc(C(C)C)c(C)c2)nc1C	1.1	47	.	1.1	-2	6
CCOC(=O)C1=C(Nc2ccccc2)CC(C)(O)C(C(=O)OCC)C1c1ccc(Cl)cc1 (stereo not drawn)	1	34	-6	1	5	71*
CC(C)(C)n1[nH]c2c3c(ccc2c1=O)C(=O)c1ccccc1C3=O	0.7	-36	5	0.7	95*	.
CC(C)CCn1c(O)c(N=NC(=O)Cn2ccc(C(F)(F)F)n2)c2ccccc21	0.9	19	1	0.9	52*	-8
CN(C)Cc1nnnn1-c1cccc(-n2nnnc2CN(C)C)c1	.	3	1	.	.	.
COc1ccc(-n2cccc2/C=C/[N+](=O)[O-])cc1	1.3	-49	8	1.2	100*	70*
Cc1cc(N/N=C/c2ccc(O)cc2O)nc(-c2ccccc2O)n1	0.6	2	2	0.5	12	11
Cc1[nH]c2ccccc2c1/C=N/NC(=O)c1cc(C(C)C)[nH]n1	.	-9	5	.	.	.

Screening results deposited in PubChem by several laboratories.
